According to ChEMBL document CHEMBL1143246, “Design and synthesis of bicyclic pyrimidinones as potent and orally bioavailable HIV-1 integrase inhibitors” (J Med Chem, 2008):
Values belong to the molecule of their own block, whether it stands above or below them.

Assays:
Liver microsomes = assay: Metabolic stability in rat liver microsomes in presence of UDPGA; assay type: ADME, Microsome
[1] = target: T1, DNA polymerase alpha catalytic subunit (Homo sapiens, UniProt P09884); assay: Inhibition of human DNA polymerase alpha
T1 sequence (P09884 whole entry): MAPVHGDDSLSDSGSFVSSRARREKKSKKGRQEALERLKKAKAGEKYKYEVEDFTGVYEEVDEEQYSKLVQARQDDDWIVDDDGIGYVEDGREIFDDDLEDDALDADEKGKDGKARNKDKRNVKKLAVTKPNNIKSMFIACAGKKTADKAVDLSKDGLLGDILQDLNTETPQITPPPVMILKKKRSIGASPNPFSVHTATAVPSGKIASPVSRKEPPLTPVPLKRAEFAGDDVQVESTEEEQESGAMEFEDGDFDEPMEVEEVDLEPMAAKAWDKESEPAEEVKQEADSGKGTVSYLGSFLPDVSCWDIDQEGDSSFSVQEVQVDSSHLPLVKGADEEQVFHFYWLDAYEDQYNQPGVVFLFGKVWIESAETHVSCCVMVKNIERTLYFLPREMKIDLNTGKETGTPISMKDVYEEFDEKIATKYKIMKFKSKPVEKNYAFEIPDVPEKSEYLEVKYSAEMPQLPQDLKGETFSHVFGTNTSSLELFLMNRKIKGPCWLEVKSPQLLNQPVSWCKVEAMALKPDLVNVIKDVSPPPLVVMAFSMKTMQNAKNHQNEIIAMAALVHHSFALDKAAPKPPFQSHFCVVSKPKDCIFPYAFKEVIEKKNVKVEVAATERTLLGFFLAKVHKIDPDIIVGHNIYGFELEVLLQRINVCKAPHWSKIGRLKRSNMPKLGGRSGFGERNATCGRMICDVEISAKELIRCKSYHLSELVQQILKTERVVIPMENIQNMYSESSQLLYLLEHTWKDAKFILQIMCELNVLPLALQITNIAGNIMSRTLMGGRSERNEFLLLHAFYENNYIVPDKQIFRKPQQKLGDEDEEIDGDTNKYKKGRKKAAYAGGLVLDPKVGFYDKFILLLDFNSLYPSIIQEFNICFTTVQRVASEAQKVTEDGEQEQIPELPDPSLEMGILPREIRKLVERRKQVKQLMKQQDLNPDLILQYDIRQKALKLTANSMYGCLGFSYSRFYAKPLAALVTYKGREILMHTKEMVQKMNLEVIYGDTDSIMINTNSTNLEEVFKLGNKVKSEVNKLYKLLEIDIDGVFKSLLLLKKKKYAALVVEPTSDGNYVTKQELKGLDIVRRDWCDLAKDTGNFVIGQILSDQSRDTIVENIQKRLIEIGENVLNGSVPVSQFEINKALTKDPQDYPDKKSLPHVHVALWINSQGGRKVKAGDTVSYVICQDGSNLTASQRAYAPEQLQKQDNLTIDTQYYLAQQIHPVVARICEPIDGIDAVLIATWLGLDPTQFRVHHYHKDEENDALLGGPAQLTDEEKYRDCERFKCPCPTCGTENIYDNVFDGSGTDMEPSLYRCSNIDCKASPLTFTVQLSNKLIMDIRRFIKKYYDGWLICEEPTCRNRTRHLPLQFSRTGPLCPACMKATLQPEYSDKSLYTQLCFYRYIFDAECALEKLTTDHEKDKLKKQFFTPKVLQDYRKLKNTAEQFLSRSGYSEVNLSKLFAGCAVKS

[2] = Oral bioavailability in dog at 2 mg/kg; assay type: ADME, organism-based, Canis lupus familiaris; settings: in vivo
Summary of the method: (§1)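 In vivo PK: iv dosing in DMSO/PEG400/H₂O mixtures, oral dosing as methylcellulose suspension. Half-life was taken after iv dosing; AUC and Cmax after po dosing.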

[3] = Protein binding in rat plasma; assay type: ADME, cell-free; settings: read-out: PPB (converted)
Summary of the method: (§2)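 Plasma protein binding was measured by ultrafiltration after a 1 h incubation of compound in plasma at 37 °C.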

Cytochrome P450 1A2 = target: T2, Cytochrome P450 1A2 (Homo sapiens, UniProt P05177); assay: Inhibition of CYP1A2; assay type: ADME
T2 sequence (P05177 whole entry): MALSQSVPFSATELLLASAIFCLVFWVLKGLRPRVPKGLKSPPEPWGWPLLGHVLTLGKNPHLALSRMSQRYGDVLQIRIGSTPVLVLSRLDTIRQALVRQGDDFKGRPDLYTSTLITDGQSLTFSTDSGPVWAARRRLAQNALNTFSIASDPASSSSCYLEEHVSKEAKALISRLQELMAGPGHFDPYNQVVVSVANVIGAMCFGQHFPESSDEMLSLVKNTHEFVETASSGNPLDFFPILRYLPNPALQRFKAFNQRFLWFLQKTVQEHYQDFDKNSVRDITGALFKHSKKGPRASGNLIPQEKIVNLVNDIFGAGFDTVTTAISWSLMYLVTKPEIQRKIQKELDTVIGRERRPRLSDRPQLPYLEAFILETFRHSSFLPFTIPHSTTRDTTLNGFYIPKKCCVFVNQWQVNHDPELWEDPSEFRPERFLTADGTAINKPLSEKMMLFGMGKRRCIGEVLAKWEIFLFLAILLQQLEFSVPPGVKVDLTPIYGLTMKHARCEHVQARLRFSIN

Cytochrome P450 2C9 = Cytochrome P450 2C9 (Homo sapiens, UniProt P11712); assay: Inhibition of CYP2C9; assay type: ADME
[4] = system: Human immunodeficiency virus 1; assay: Antiviral activity against HIV1 in human MT4 cell assessed as inhibition of virus spread in presence of 10% fetal bovine serum; assay type: functional; settings: Human immunodeficiency virus 1, MT4; read-out: CIC95
Summary of the method: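 Spread of HIV-1 infection in MT-4 human T-lymphoid cell culture with 10% fetal bovine serum; CIC95 is the concentration inhibiting spread by ≥95%; mean of at least three independent experiments.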

[5] = Inhibition of recombinant HIV1 integrase strand transfer activity
Liver = assay: Metabolic stability in dog liver microsomes in presence of UDPGA; assay type: ADME, Canis lupus familiaris, Microsome
DNA polymerase beta = DNA polymerase beta (Homo sapiens, UniProt P06746); assay: Inhibition of human DNA polymerase beta
[6] = Metabolic stability in rhesus monkey liver microsomes in presence of UDPGA; assay type: ADME, Macaca mulatta, Microsome
Summary of the method: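 Single-point measurement: compound 2 µM, microsomes 0.3 mg/mL, with UDPGA; degradation quantified by LC/MS/MS after 1 h of incubation.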

Cytochrome P450 2D6 = Cytochrome P450 2D6 (Homo sapiens, UniProt P10635); assay: Inhibition of CYP2D6; assay type: ADME
[7] = Inhibition of HIV-RNase-H; parameters: species or system Human immunodeficiency virus
[8] = Protein binding in dog plasma; assay type: ADME, cell-free, Canis lupus familiaris; settings: read-out: PPB (converted)
Summary of the method: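 Plasma protein binding measured by ultrafiltration after incubation at 37 °C for 1 h.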

[9] = Oral bioavailability in rat at 3 mg/kg; assay type: ADME, organism-based; settings: in vivo; summary of the method: as §1
[10] = Plasma clearance in dog at 1 mg/kg, iv or 2 mg/kg, po; assay type: ADME, organism-based, Canis lupus familiaris; summary of the method: as §1
[11] = Inhibition of HCV polymerase; parameters: species or system Hepacivirus hominis
[12] = Plasma clearance in rat at 3 mg/kg, po or 3 mg/kg, iv; assay type: ADME, organism-based; summary of the method: as §1
[13] = Inhibition of human DNA polymerase gamma
[14] = Plasma clearance in rhesus monkey at 1 mg/kg, iv or 6.5 mg/kg, po; assay type: ADME, organism-based, Macaca mulatta
Summary of the method: (§3)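 Rhesus dosed 1 mg/kg iv in DMSO and 6.5 mg/kg po in 0.5% methylcellulose; plasma clearance and oral bioavailability.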

Homo sapiens = organism: Homo sapiens; assay: Protein binding in human plasma; settings: read-out: PPB (converted)
[15] = Oral bioavailability in rhesus monkey at 6.5 mg/kg; assay type: ADME, organism-based, Macaca mulatta; settings: in vivo; summary of the method: as §3
[16] = system: Human immunodeficiency virus 1; assay: Antiviral activity against HIV1 in human MT4 cell assessed as inhibition of virus spread in presence of 50% normal human serum; assay type: functional; settings: Human immunodeficiency virus 1, MT4; read-out: CIC95
Summary of the method: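 Spread of HIV-1 infection in MT-4 human T-lymphoid cell culture with 50% normal human serum; CIC95 is the concentration inhibiting spread by ≥95%; mean of at least three independent experiments.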

Cytochrome P450 2C19 = Cytochrome P450 2C19 (Homo sapiens, UniProt P33261); assay: Inhibition of CYP2C19; assay type: ADME
Cytochrome P450 3A4 = Cytochrome P450 3A4 (Homo sapiens, UniProt P08684); assay: Inhibition of CYP3A4; assay type: ADME
[17] = target: Voltage-gated inwardly rectifying potassium channel KCNH2 (Homo sapiens, UniProt Q12809); assay: Inhibition of human ERG
[18] = Protein binding in rhesus monkey plasma; assay type: ADME, cell-free, Macaca mulatta; settings: read-out: PPB (converted); summary of the method: as §2
[19] = Half life in rat at 3 mg/kg, iv; assay type: ADME, organism-based; parameters: dose 3 mg/kg, route intravenous; settings: in vivo; summary of the method: as §1
[20] = Volume of distribution at steady state in dog at 1 mg/kg, iv or 4 mg/kg, po; assay type: ADME, organism-based, Canis lupus familiaris; settings: in vivo, read-out: Vdss
Summary of the method: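 Dogs received 1 mg/kg intravenously in DMSO/PEG400/H₂O (20%-40%-40%) and 4 mg/kg orally as a 1% methylcellulose suspension. Volume of distribution was derived from the plasma concentration data.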

[21] = Cmax in rat at 3 mg/kg, po; assay type: ADME, organism-based; parameters: dose 3 mg/kg, route oral; settings: in vivo; summary of the method: as §1
[22] = Plasma clearance in dog at 1 mg/kg, iv or 4 mg/kg, po; assay type: ADME, organism-based, Canis lupus familiaris; summary of the method: as §1
[23] = Half life in dog at 1 mg/kg, iv; assay type: ADME, organism-based, Canis lupus familiaris; parameters: dose 1 mg/kg, route intravenous; settings: in vivo; summary of the method: as §1
[24] = Volume of distribution at steady state in rat at 3 mg/kg, iv or 3 mg/kg, po; assay type: ADME, organism-based; settings: in vivo, read-out: Vdss
[25] = AUC in rat at 10 mg/kg, po; assay type: ADME, organism-based; parameters: dose 10 mg/kg, route oral; settings: plasma; summary of the method: as §1
[26] = AUC in rat at 3 mg/kg, po; assay type: ADME, organism-based; parameters: dose 3 mg/kg, route oral; settings: plasma; summary of the method: as §1
[27] = Cmax in rat at 10 mg/kg, po; assay type: ADME, organism-based; parameters: dose 10 mg/kg, route oral; settings: in vivo; summary of the method: as §1
[28] = Oral bioavailability in dog at 4 mg/kg; assay type: ADME, organism-based, Canis lupus familiaris; settings: in vivo; summary of the method: as §1

Cytochrome P450 2D6, sequence (P10635 whole entry): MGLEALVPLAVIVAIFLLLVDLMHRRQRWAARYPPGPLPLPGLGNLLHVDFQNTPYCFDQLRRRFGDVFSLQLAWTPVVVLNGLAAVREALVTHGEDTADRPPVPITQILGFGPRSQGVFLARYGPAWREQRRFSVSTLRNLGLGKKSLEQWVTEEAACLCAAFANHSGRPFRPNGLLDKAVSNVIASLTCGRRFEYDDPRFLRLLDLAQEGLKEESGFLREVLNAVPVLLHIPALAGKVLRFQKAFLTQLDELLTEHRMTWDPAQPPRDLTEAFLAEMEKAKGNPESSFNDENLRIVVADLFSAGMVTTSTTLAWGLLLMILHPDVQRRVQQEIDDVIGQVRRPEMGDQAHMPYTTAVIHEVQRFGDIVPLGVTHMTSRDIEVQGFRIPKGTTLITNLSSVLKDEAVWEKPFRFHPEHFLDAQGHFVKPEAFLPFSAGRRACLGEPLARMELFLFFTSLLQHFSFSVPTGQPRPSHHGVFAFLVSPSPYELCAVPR
Cytochrome P450 3A4, sequence (P08684 whole entry): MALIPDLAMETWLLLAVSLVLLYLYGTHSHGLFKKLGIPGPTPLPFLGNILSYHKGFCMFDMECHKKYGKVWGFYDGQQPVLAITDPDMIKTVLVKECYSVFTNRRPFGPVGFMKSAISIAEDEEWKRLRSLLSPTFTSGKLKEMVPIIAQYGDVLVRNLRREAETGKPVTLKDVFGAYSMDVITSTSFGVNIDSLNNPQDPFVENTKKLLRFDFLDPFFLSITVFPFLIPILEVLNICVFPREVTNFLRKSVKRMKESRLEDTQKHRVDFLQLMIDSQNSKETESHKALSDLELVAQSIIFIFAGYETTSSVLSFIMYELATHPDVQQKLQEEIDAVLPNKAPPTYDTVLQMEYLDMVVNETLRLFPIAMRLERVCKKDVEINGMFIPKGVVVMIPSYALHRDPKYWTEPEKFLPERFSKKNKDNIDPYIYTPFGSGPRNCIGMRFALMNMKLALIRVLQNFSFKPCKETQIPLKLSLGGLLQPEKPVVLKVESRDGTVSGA
Cytochrome P450 2C9, sequence (P11712 whole entry): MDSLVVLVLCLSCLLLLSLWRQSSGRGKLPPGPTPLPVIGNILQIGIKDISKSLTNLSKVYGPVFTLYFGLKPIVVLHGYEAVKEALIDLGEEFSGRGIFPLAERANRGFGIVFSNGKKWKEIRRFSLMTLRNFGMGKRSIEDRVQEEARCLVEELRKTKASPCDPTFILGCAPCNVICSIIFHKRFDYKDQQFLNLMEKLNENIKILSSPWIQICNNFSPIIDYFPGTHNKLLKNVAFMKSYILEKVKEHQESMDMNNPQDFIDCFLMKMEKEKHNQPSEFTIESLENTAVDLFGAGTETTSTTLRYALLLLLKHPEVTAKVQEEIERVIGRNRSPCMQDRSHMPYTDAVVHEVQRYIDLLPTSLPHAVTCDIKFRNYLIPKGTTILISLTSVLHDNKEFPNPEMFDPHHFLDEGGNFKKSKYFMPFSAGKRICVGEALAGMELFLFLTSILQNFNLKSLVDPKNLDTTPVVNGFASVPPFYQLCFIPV
Cytochrome P450 2C19, sequence (P33261 whole entry): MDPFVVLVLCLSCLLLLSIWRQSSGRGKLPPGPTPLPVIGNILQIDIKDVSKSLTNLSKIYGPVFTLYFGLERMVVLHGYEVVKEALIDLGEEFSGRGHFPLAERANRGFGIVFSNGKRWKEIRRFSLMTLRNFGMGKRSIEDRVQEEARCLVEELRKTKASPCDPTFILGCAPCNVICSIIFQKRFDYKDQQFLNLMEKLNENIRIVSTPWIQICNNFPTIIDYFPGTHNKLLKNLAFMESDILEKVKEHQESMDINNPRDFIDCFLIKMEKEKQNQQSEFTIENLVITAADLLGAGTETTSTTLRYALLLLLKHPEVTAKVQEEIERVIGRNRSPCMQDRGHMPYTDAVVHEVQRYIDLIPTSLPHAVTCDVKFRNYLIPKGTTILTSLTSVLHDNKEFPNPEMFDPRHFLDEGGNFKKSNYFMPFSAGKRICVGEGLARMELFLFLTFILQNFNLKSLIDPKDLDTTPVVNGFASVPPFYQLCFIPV
Voltage-gated inwardly rectifying potassium channel KCNH2, sequence (Q12809 whole entry): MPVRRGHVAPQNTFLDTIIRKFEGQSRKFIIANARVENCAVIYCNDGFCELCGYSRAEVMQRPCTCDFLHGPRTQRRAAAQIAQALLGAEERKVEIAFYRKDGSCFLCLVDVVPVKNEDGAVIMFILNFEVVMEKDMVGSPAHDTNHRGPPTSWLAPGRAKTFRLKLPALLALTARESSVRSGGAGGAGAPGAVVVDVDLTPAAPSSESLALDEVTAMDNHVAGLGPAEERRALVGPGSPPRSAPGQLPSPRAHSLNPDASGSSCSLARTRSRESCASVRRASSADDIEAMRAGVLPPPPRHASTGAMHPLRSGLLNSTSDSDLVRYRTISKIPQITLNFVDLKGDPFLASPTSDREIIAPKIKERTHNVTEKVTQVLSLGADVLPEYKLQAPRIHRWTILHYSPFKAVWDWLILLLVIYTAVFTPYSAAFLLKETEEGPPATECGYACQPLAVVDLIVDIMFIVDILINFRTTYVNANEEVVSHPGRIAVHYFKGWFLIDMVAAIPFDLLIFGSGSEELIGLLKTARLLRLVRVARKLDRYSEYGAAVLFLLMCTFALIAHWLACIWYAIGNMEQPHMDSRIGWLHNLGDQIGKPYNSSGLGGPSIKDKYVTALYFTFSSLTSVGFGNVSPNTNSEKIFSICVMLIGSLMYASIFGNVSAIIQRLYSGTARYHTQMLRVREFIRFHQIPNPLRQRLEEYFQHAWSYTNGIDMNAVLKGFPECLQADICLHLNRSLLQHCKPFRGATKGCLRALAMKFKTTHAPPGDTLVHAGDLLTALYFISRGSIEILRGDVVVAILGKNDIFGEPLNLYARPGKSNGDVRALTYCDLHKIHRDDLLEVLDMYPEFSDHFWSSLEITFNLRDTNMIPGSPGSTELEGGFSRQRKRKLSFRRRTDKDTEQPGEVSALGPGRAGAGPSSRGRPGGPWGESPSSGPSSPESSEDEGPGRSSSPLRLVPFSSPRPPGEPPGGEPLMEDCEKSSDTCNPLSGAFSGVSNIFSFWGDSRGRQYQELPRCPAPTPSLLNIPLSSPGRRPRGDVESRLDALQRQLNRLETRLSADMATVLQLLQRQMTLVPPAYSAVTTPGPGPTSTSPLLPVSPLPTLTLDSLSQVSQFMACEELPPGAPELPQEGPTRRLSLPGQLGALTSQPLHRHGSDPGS

Stability (Liver microsomes): 81 %/hr
IC50 [1]: > 200 µM
bioavailability [2]: 42%
fraction unbound [3]: 0.01
IC50 (Cytochrome P450 1A2): > 100 µM
IC50 (Cytochrome P450 2C9): > 100 µM
IC50 [5]: 0.007 µM
Stability (Liver): 46 %/hr
IC50 (DNA polymerase beta): > 200 µM
Stability [6]: 84 %/hr
IC50 (Cytochrome P450 2D6): > 100 µM
IC50 [7]: > 25 µM
fraction unbound [8]: 0.11
bioavailability [9]: 63%
clearance [10]: 3.8 mL/min/kg
IC50 [11]: > 50 µM
clearance [12]: 1.8 mL/min/kg
IC50 [13]: > 200 µM
clearance [14]: 27 mL/min/kg
fraction unbound (Homo sapiens): 0.19
bioavailability [15]: 9%
IC50 (Cytochrome P450 2C19): > 100 µM
IC50 (Cytochrome P450 3A4): > 100 µM
fraction unbound [18]: 0.14
Structure (SMILES): CN(C)S(=O)(=O)N(C)[C@@H]1CCCn2c1nc(C(=O)NCc1ccc(F)cc1)c(O)c2=O
IC95 [4]: 0.016 µM
IC95 [16]: 0.044 µM
IC50 [17]: 20 µM

half-life [19]: 14 h
fraction unbound [3]: 0.16
IC50 [5]: 0.012 µM
Vd [20]: 1.2 L/kg
Cmax [21]: 2000 nM
clearance [22]: 15 mL/min/kg
fraction unbound [8]: 0.34
bioavailability [9]: 47%
half-life [23]: 1.7 h
Vd [24]: 3 L/kg
clearance [12]: 11 mL/min/kg
AUC [25]: 3.8 µM·h
AUC [26]: 2.5 µM·h
Cmax [27]: 2500 nM
fraction unbound (Homo sapiens): 0.37
bioavailability [28]: 39%
Structure (SMILES): CN(C)C(=O)C(=O)N(C)[C@H]1CCCn2c1nc(C(=O)NCc1ccc(F)cc1)c(O)c2=O
IC95 [4]: 0.033 µM
IC95 [16]: 0.043 µM
